Hits are enriched below; roughly 3.3% of the tested compounds scored in any of these assays.
rCAG binder: binders of r(CAG) RNA repeats, primary screen, biochemical, fluorescence; r(CAG) RNA repeat, TO-PRO-1 dye displacement fluorescence; inhibition, % at 3 µM; 370,000 tested, 1.3% active;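 active means inhibition above the plate cutoff, the mean of all test compounds on that plate plus 3 SD, cut at about 35% in these data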;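 further: 0% = DMSO alone and 100% = 100 µM mitoxantrone as full dye displacement; higher means more dye released from RNA so lower well fluorescence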
SIAE inh: human SIAE inhibitors, primary screen, biochemical, fluorescence polarization, FP-Rh probe, 1536-well HTS. Sialate O-acetylesterase (Homo sapiens), Q9HAT2. SIAE FP-Rh probe binding. inhibition, % at 9.66 µM. 370,000 tested, 0.69% active;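 active means inhibition above a cutoff: mean of compounds within the control limits plus 3 SD of those, cut at about 17% in these data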;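 further: 0% = plate median of compound wells and 100% = probe without SIAE protein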
Target sequence (Q9HAT2 whole entry, looked up): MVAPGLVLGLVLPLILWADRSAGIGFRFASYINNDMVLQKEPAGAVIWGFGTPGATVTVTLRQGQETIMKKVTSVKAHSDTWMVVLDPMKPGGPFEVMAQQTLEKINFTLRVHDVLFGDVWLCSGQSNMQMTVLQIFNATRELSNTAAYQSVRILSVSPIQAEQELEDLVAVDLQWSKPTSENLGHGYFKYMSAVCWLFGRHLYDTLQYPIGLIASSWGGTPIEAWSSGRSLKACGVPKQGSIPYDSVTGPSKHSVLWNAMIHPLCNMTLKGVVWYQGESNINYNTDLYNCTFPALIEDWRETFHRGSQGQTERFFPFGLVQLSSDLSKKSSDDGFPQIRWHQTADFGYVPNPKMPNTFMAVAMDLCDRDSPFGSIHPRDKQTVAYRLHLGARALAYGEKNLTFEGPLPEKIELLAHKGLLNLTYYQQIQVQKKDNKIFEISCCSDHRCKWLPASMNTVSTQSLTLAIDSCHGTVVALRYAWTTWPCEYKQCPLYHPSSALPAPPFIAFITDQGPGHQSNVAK
PRMT1 inh: PRMT1 methyltransferase inhibitors, primary screen, biochemical, fluorescence polarization; Protein arginine N-methyltransferase 1 (Homo sapiens), Q99873; recombinant PRMT1, activity-based probe fluorescence polarization; inhibition, % at 2.79 µM; 370,000 tested, 1.3% active;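 active means inhibition above about 21% made by adding two undisclosed values, limit read from the data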
HTRA1 inh: HTRA1 serine protease inhibitors, primary screen, biochemical, fluorescence polarization, HTS; recombinant HTRA1, FP-rhodamine activity-based probe; AID 504803, 2011; inhibition, % at 5.96 µM; 340,000 tested, 0.5% active; in the data active means inhibition above about 36%;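 further: 0% = enzyme with DMSO and 100% = wells lacking enzyme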
ABHD4 inh: ABHD4 inhibitors, primary screen, biochemical, fluorescence polarization, mouse. (Lyso)-N-acylphosphatidylethanolamine lipase (Mus musculus), Q8VD66. purified mABHD4, FP-Rh probe fluorescence polarization. inhibition, % at 8.92 µM. 370,000 tested, 0.54% active. AID 720543, 2013;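 active means inhibition exceeding the mean over every tested compound plus 3 SD, cut at about 30% in these data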;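 further: 0% = plate median of compound wells and 100% = S159A mutant with DMSO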
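Material: mouse ABHD4 enzyme, wild type; Benchmarks: S159A mutant high control, sample median low control; Buffer or medium: HEPES pH 7.0, NaCl, Pluronic buffer; Signal: fluorescence polarization; Read-out: percent inhibition of probe binding, normalized to plate controls; Timing: pre-incubation 45 min, probe exposure 60 min, at 25 °C; Dosing: 8.92 µM, single dose.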
SIAE inh conf: human SIAE inhibitors, retest, confirmation, biochemical, fluorescence polarization, FP-Rh probe, triplicate | shares compounds with SIAE inh | SIAE FP-Rh activity-based probe | inhibition, % at 9.66 µM | 2,300 tested, 13% active;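 active means mean inhibition of the replicates above the hit cutoff set in the primary screen, cut at about 17% in these data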;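 further: 0% = SIAE with DMSO and probe and 100% = probe without SIAE; inhibitors lower polarization as more probe stays unbound to SIAE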
The depositor's hits bear a star; nt = not tested or not shown.

SMILES	rCAG binder	SIAE inh	PRMT1 inh	HTRA1 inh	ABHD4 inh	SIAE inh conf
O=C(/C=C/c1ccc(Cl)cc1Cl)c1ccc[nH]1	8	-4	-1	-19	-18	nt
COC(=O)[C@]12C[C@H](CC(=O)NCC3CCCCC3)C(=O)N(Cc3ccc4c(c3)OCO4)C1=C[C@H](COCc1ccccc1)O[C@@H]2C	6	-4	-6	nt	-4	nt
COc1ccc(CCNC(=O)c2cccs2)cc1	1	-12	6	0	-6	nt
CCOc1cc(N(CC)CC)ccc1/C=C(/C#N)c1nc2ccccc2[nH]1	-11	27*	12	10	15	6
CC[C@@H](C)[C@@H]1CN([C@@H](C)CN2CCC[C@H]2CN2C(N)=NC[C@H]2CC(C)C)C(=N)N1CCc1ccc(Cl)c(Cl)c1	12	9	-2	0	12	nt
CCCc1cc(=O)oc2cc(C)cc(OCC(=O)NCc3cccnc3)c12	-5	18*	1	-6	0	1
CN(C)/C=C(\C(=O)c1ccc(Cl)cc1)c1nnnn1-c1ccc(Cl)cc1	1	18*	0	5	-6	-5
CCC(CC)c1nnc(NC(=O)CS(=O)(=O)c2ccccc2)s1	6	26*	2	5	2	5
CCN(C(=S)Nc1cccnc1)c1ccccc1	-2	-7	7	1	-16	nt
CC(C(=O)NCc1cccs1)n1cccc1 (stereo not drawn)	4	20*	-1	3	-3	2
CCCc1cc(=O)[nH]c(SCC(=O)Nc2sccc2C#N)n1	15	17*	2	-3	13	3
COCCNc1nc(NCC2CCCCC2)c2sc(-c3ccccc3)cc2n1	2	20*	-6	nt	19	32*
CC(=O)c1cccc(S(=O)(=O)N2CCC(C(=O)Oc3ccc(-c4nnco4)cc3)CC2)c1	5	22*	2	0	-9	16
COc1ccc(/C=N/NS(=O)(=O)c2ccccc2)cc1OC	0	10	2	3	-5	nt
COc1ccccc1OCC(=O)Nc1ccc(C(N)=O)cc1	0	18*	-2	1	3	-2
N=c1n(CCN2CCCCC2)c2ccccc2n1CC(O)c1cccc(Br)c1 (stereo not drawn)	13	33*	2	-2	4	4
Cc1ccc(C(=O)O)cc1NC(=O)CSc1nnc(-c2ccccc2F)n1C1CCCCC1	26	19*	3	2	-2	2
Cc1ccc(-c2nnc(Nc3ccc(C(=O)N(C)C)cc3)c3ccccc23)cc1S(=O)(=O)NCC1CCCO1 (stereo not drawn)	4	21*	1	-10	-6	-5
Cc1cc(C)n2nc(SCC(=O)c3cc(C)n(CC4CCCO4)c3C)nc2n1 (stereo not drawn)	-2	20*	1	-2	5	0
COc1ccc(/C=C\c2nc(=O)c3ccccc3o2)cc1	9	2	3	3	1	nt
CCn1c(CSc2nnc(-c3ccncc3)n2CCOC)nc2cc(C(=O)O)ccc21	-1	19*	0	27	13	38*
O=C1NC(Cc2ccccc2)C(=O)N1Cc1cc([N+](=O)[O-])cc2c1OCOC2 (stereo not drawn)	-1	0	-4	-3	1	nt
CNS(=O)(=O)c1cccc(C(=O)OCC(=O)c2ccc3[nH]c(=O)[nH]c3c2)c1	5	3	-2	7	4	nt
COC(=O)CCCCCc1ccc(C(C)=O)s1	-2	17*	-1	4	1	6
Cc1nnc(SCC(=O)NC2CCC(C)CC2)s1 (stereo not drawn)	-2	1	0	5	7	nt
SMILES	rCAG binder	SIAE inh	PRMT1 inh	HTRA1 inh	ABHD4 inh	SIAE inh conf
Cc1cc(=O)[nH]c(/N=C(\N)Nc2ccc3c(c2)OCCO3)n1	-2	0	0	2	-4	nt
COCC(=O)/C=C1\Sc2ccccc2N1C	-1	0	15	-1	5	nt
COc1ccc(CCN2CC(=O)N3CCc4ccc(N5CCOCC5)cc4C3CC2=O)cc1OC (stereo not drawn)	5	-1	2	nt	5	nt
CCn1c(CCl)nc2cc(S(=O)(=O)N3CCOCC3)ccc21	1	18*	-1	nt	2	7
COc1ccc(-c2nc(SCC(=O)NC3CCCC3)c(-c3ccc(OC)cc3)[nH]2)cc1	7	18*	4	7	9	6
COc1ccc(C(=O)OCCN(C)C2CN(Cc3cn(Cc4ccccc4Cl)nn3)S(=O)(=O)C2)cc1OC (stereo not drawn)	2	2	2	nt	5	nt
CCOc1ccccc1-c1ccc(C(=O)NCc2ccc(Cl)cc2)o1	5	-35	-1	nt	-34	nt
O=C(CSc1nnc(-c2ccc(F)cc2)o1)N1CCCC1	0	21*	-1	1	4	-4
Cc1ccc(NC(=S)NC2CC3CCCC(C2)N3Cc2ccco2)cc1 (stereo not drawn)	-4	26*	-1	-2	1	3
O=C(Cn1ccccc1=S)c1ccc(Cl)c(Cl)c1	-1	6	-1	nt	1	nt
COC(=O)[C@]12C[C@H](CC(=O)NCc3cccs3)C(=O)N(Cc3ccc(Cl)cc3Cl)C1=C[C@H](C1CCCC1)O[C@@H]2C	8	5	-1	nt	-8	nt
COc1ccc(C(=O)OCC(=O)c2ccc(CNC(C)=O)s2)cc1	6	24*	-2	0	3	-1
Cc1ccccc1N1CCN(C2=NC(=O)/C(=C/c3cn[nH]c3-c3ccccc3)S2)CC1	1	24*	0	-3	2	-6
Cc1ccc(CNC(=O)[C@H]2O[C@@H](n3cnc4c(N)ncnc43)[C@H](O)[C@@H]2O)o1	3	17*	2	nt	-4	20*
COc1cccc(CNC(=O)[C@H]2CCCN2C(=O)[C@H]2CCCN2C(=O)c2ccc(F)cc2F)c1	1	6	-3	nt	2	nt
CC(=O)NC(c1ccc(C)cc1)c1cc([N+](=O)[O-])c2cccnc2c1O (stereo not drawn)	17	5	-3	30	12	nt
Nc1cc(N)cc(-c2nc3ccccc3o2)c1	16	25*	-2	16	24	2
COc1ccc(NC(=O)c2cccc(N3C(=O)c4ccc(C(=O)Nc5ccc(OC)c(O)c5)cc4C3=O)c2)cc1O	29	23*	3	4	20	5
COc1cc2c(cc1O)CC[n+]1cc3c(OC)c(OC)ccc3cc1-2	5	4	2	6	-1	nt
